Compound activity deposited in PubChem BioAssay by Broad Institute.
Sampled rows, rich in hits. Any-hit rate of the full collection: about 3.1%.
PolyA inh – polyadenylation inhibitors in yeast reporter cells, primary screen, luminescence, S. cerevisiae; S. cerevisiae SKY197-pL101 polyadenylation reporter, beta-gal luminescence; efflux-impaired pdr1/pdr3 knockout yeast; score 100 = 6 SD above DMSO; activity score, % at 12 µM; 0.02% of 300,000 active; AID 1875, 2009;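 active = lowest replicate activity score at least 50, where 100 means six control SD above control mean; inconclusive = lowest score under 50 but half or more replicates reach 50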;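 also: yeast exposed to compound for 9 h at 30 °C; higher score means more reporter readthrough which indicates perturbed polyadenylation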
HIF activator – HIF pathway transcriptional activators, primary screen, cell-based, U2OS HRE-luciferase, luminescence | 0.32% of 300,000 active | U2OS HRE-luciferase reporter; normalized: DMSO 0%, desferrioxamine 100% | activation, % at 7.5 µM (by protocol);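 active = mean activation of at least 10% of the iron chelator positive control signal, with at least half of replicates also reaching 10%; inconclusive = mean and replicate majority disagree about reaching 10%; inactive = mean and most replicates under 10%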
Calb FLC – C. albicans growth inhibition with fluconazole, primary screen, CaCi-2 strain, Alamar Blue fluorescence. growth inhibition, % (concentration not given with the values). 0.57% of 300,000 active. C. albicans CaCi-2 (fluconazole-resistant clinical isolate) + fluconazole, 48 h;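 active = growth inhibition above about 58% in most replicates, limit read from the data, passing the limit was not always enough; inconclusive = exactly half the replicates above a set limit; inactive = most replicates below a set limit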;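 also: all wells also contain fluconazole at 8 µg/ml as a sub-toxic cotreatment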
T cruzi repl – inhibitors of intracellular T. cruzi growth, primary screen, luminescence, NIH3T3 host cells. T. cruzi beta-gal in NIH3T3, 90 h. inhibition, % (test concentration not listed). 1.4% of 300,000 active. AID 1885, 2009;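 active = mean inhibition across valid replicates above about 55%, limit read from the data; inconclusive = mean below that limit but half or more replicates reach it; inactive = mean below it, under half of replicates reach it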;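 also: signal also drops with host cell toxicity which is not excluded here; higher percent means less beta-gal luminescence so fewer parasites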
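System: mouse NIH/3T3 fibroblasts infected with β-gal-expressing T. cruzi Tulahuen C4 / Input: NIH/3T3 cells, 5,000 per well / Buffer or medium: Low-serum DMEM with 2% FBS / Probe or stimulus: 5000 reporter trypomastigotes per well / Schedule: ≥90 h infection period, 3 h prior cell attachment / Measured by: GalScreen luminescence, 60 min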
Beta apoptosis – inhibitors of cytokine-induced beta cell apoptosis, primary screen, luminescence; AID 435005, 2010; 0.8% of 300,000 active; INS-1E cytokine-induced death, ATP luminescence, 48 h; percent of positive-control rescue, neutral wells zero; protection from apoptosis, % (test concentration not listed);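 active = Every replicate reaches about 75%, or at least half do and their mean reaches it too, limit read from the data; inconclusive = At least half of replicates reach the limit but their mean does not; inactive = Under half of replicates reach the limit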;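 also: higher means more ATP so stronger rescue from cytokine killing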
CSC inhib – cancer stem cell viability inhibitors, primary screen, luminescence | inhibition, % at 7.5 µM | AID 2717, 2010 | cancer stem cell-like cells viability | 1.1% of 300,000 active; in the data active = inhibition above about 75%; inconclusive = no clear call, values can overlap the other calls; tested in HMLE shEcad cells
Large screens that a line does not name were inactive.

O=C(Nc1cccc(Cl)c1)Nc1cccc(Cl)c1	none (no result: Calb FLC)
COc1ccc(CCC2(C)NC(=O)N(C(C)C(=O)N3c4ccccc4CC3C)C2=O)cc1 (stereo not drawn)	none (no result: PolyA inh, HIF activator, Calb FLC, T cruzi repl)
COc1ccc(CN2CCC(C(N)=O)CC2)cc1OCc1ccccc1	none
COc1cccc(/C=C/C(=O)OCC(=O)NCCc2ccccc2)c1	none
Brc1ccsc1/C=N/Nc1ccccc1	none (no result: Beta apoptosis)
CCOC(=O)C1CCN(C(=O)c2ccc3c(=O)n4nc(Nc5cc(C)ccc5C)sc4nc3c2)CC1	Calb FLC 88.5
COc1cc(/C=C/c2[nH]c(=O)[nH]c(=O)c2[N+](=O)[O-])ccc1OCCC(C)C	CSC inhib 77.4
CCn1c2ccccc2c2cc(CN3CCN(S(C)(=O)=O)CC3)ccc21	none
CSCCC(NC(=O)c1ccco1)C(=O)Nc1ccc(C)c(S(=O)(=O)N2CCOCC2)c1 (stereo not drawn)	none
CCOC(=O)c1c(-c2ccc(-c3ccccc3)cc2)csc1NC(=O)CNCCN(C)C	CSC inhib 99.0
Cc1ccccc1NC(=S)NCC1CCN(C(C)c2ccccc2)C1 (stereo not drawn)	PolyA inh inconclusive, T cruzi repl 58
Cc1nc2ccccc2cc1OCc1ccccc1	Calb FLC 107
Cc1cc([N+](=O)[O-])ccc1NC(=O)Nc1ccc(F)cc1F	T cruzi repl 55.1 (no result: Beta apoptosis)
Cc1ccc(Oc2c(C(N)=O)cc([N+](=O)[O-])cc2[N+](=O)[O-])cc1	CSC inhib active
Cc1sc2ncnc(NCC(C)(C)N3CCOCC3)c2c1C	Calb FLC inconclusive, Beta apoptosis 85.0 (no result: T cruzi repl)
COc1ccccc1NC(=O)C(=O)N/N=C/c1ccc([N+](=O)[O-])s1	T cruzi repl 62 (no result: Beta apoptosis, CSC inhib)
O=C(/C=C/c1ccccc1)NC(=S)Nc1ccc(N2CCOCC2)c(Cl)c1	Calb FLC 110.9 (no result: CSC inhib)
COc1ccccc1-c1cc(C(F)(F)F)nc(S(=O)(=O)CCCC(=O)N2CCCCC2C)n1 (stereo not drawn)	HIF activator 11.0
CCCC[C@@H]1C[C@H]1[C@@H](NC(=O)c1ccccc1)c1ccccc1C(F)(F)F	none
O=C(c1cc(-c2cccnc2)nc2ccc(Br)cc12)N1CCN(c2ncccn2)CC1	none
FC(F)(F)COc1nc(OCC(F)(F)F)nc(N2CCN(c3ccccc3)CC2)n1	Calb FLC 88 (no result: PolyA inh, HIF activator, T cruzi repl)
Cc1noc2ncnc(Sc3ccc(Br)cc3)c12	Calb FLC 108, T cruzi repl 62
Cc1ccc(NC(=O)c2ccc(Cl)c(N3C(=O)C=CC3=O)c2)cc1	CSC inhib 79 (no result: T cruzi repl)
O=C(c1cccc([N+](=O)[O-])c1)N1CCc2ccccc21	none
C/C(=N\NC(=S)Nc1cccc(C)c1)c1ccccc1	none
O=[N+]([O-])c1cn(-c2nc(-c3ccco3)cc(C(F)(F)F)n2)cn1	T cruzi repl 64.6
C/C(=N\Nc1cc(C(F)(F)F)ccc1Cl)c1ccccc1O	CSC inhib 77.2
CCCCC1S/C(=N/N=C/c2ccco2)NC1=O (stereo not drawn)	Calb FLC 99.9
CCn1c(C)cc(/C=C2\NC(=O)N(Cc3ccc(Cl)cc3)C2=O)c1C	T cruzi repl 55
O=C(/C=C/c1ccccc1O)c1ccco1	none
Cc1ccc(-c2csc3ncnc(NS(=O)(=O)c4ccc(Cl)cc4)c23)cc1	CSC inhib 82
CN1CCN(C(=O)C2=C[C@@H](C3CC3)C[C@@H](OCc3ccc(CO)cc3)O2)CC1	none
Cc1ccc2c(=O)c(CN3CCCCCC3)c(C)[nH]c2c1C	none
Cc1ccc2cccc(NS(=O)(=O)c3ccccc3)c2n1	none
Cc1nn(-c2ccccc2)c(C)c1/C=N/Nc1nc2ccccc2[nH]1	T cruzi repl 65.8
